# Assay results from ChEMBL document CHEMBL1949577, “Design, synthesis and biological evaluation of novel (E)-α-benzylsulfonyl chalcone derivatives as potential BRAF inhibitors” (Eur J Med Chem, 2012).
# What was measured:
# [1] = Inhibition of mouse full length GST-tagged B-Raf V600E mutant-mediated human MEK1 phosphorylation after 1 hr preincubation
# [2] = biological target: Serine/threonine-protein kinase B-raf (Homo sapiens, UniProt P15056, V600E); assay: Inhibition of B-Raf V600E mutant-mediated ERK phosphorylation in human WM266.4 cells by ELISA; format: cell-based
# Summary of the method: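 Phospho-ERK1/2 levels in WM266.4 melanoma cells were measured with an ELISA kit, run as the manufacturer instructs.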
# [3] = Growth inhibition of human WM266.4 cells expressing B-Raf V600E mutant after 24 hrs by MTT assay; format: functional; conditions: WM 266-4, 24 h
# Summary of the method: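 MTT growth assay. Cells were plated, then returned to the incubator for 24 h to reattach before treatment. Compounds were made up at 20 mM in DMSO (stock), diluted in culture medium to […], and tested over 10 threefold serial dilutions. GI50 was reported from three separate experiments, or from two for some entries.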
# Serine/threonine-protein kinase B-raf, sequence (P15056 2-766 V600E limits assumed): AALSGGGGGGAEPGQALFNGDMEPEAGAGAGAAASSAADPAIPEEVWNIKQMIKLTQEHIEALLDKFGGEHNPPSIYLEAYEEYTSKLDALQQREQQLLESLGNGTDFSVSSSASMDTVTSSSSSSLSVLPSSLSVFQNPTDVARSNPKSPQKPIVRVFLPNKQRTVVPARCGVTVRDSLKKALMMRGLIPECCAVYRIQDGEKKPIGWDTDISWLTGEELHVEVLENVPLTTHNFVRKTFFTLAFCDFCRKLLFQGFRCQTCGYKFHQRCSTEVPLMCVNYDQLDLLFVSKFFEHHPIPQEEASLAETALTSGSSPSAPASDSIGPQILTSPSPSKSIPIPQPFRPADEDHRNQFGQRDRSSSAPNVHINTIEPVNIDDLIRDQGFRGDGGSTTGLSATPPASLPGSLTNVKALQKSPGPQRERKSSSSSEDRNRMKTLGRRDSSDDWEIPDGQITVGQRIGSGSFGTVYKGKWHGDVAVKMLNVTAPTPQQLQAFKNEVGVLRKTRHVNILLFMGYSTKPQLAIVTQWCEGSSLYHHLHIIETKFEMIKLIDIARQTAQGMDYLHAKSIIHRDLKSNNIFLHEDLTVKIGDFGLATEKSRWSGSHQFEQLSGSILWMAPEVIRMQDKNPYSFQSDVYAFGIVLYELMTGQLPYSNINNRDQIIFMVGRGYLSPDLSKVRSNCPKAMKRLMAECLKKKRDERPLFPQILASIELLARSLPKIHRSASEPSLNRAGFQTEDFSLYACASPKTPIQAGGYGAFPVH
IC50 [1] [µM],IC50 [2] [µM],Compound,GI50 [3] [µM]
–,1.78,O=C(/C(=C\c1ccc(F)cc1)S(=O)(=O)Cc1ccccc1)c1ccc(Cl)cc1,–
–,1.23,O=C(/C(=C\c1ccc([N+](=O)[O-])cc1)S(=O)(=O)Cc1ccccc1)c1ccc(Cl)cc1,–
–,1.37,O=C(/C(=C\c1ccc([N+](=O)[O-])cc1)S(=O)(=O)Cc1ccccc1)c1ccccc1,–
8.61,–,Cc1ccc(N(Cc2cc(Cl)cc(Cl)c2O)CN(N=O)c2ccccc2)cc1,–

# Continued, compound first:
Compound,IC50 [1] [µM],IC50 [2] [µM],GI50 [3] [µM]
Cc1ccc(N2C(=O)c3ccccc3SC2c2cc(Br)ccc2O)cc1 (centres undefined),> 25,–,–
CNC(=O)c1cc(Oc2ccc(NC(=O)Nc3ccc(Cl)c(C(F)(F)F)c3)cc2)ccn1 [SORAFENIB],0.06,–,8.3
O=C1c2ccccc2SC(c2cc(Br)ccc2O)N1c1ccc(C(F)(F)F)cc1 (centres undefined),> 25,–,–
O=c1cc(-c2ccc3c(c2)OCCO3)oc2cc(CCCN3CCCC3)cc(O)c12,10.6,–,–
